Data taken from ChEMBL document CHEMBL1145969, “New semisynthetic quassinoids with in vivo antimalarial activity” (J Med Chem, 2003).

Legend:
FM3A = assay: Cytotoxicity of compound was tested against mouse mammary tumor FM3A cells; type: functional, cell-based
Mus musculus [1] = assay: In Vivo antimalarial activity of compound was tested in Plasmodium berghei infected mice (Mus musculus); type: functional
Outline: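 Four-day suppressive test in P. berghei-infected mice, dosed daily at up to 3.0 mg/kg per day. Parasitemia is the number of infected erythrocytes over total erythrocytes. Survival is scored as increase of life span: ILS = (T/C − 1) × 100%, using mean survival days of the treated (T) and control (C) groups.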

Mus musculus [2] = assay: Antimalarial potency was evaluated by the increase of life span of mice (Mus musculus) at 1 mg/kg; type: functional
Outline: (§1)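 Mice infected with P. berghei were treated daily in a 4-day suppressive test, with the dose as given in each line. Increase of life span = (T/C − 1) × 100%, where T and C are the mean survival days of the treated and control groups.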

[3] = Selectivity index defined as mean of EC50 value for FM3A cells/mean of EC50 value for Plasmodium falciparum was determined; type: functional
Outline: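 Index is the mean EC50 in FM3A mouse mammary tumor cells (the host-cell model) divided by the mean EC50 against chloroquine-sensitive P. falciparum FCR-3.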

Plasmodium falciparum = assay: In vitro antimalarial activity against Plasmodium falciparum; type: functional, organism-based
Outline: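 Chloroquine-sensitive P. falciparum, FCR-3 strain, grown in vitro; potency is reported as EC50.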

Mus musculus [4] = assay: Antimalarial potency was evaluated by the increase of life span of mice (Mus musculus) at 3 mg/kg; type: functional; outline: as §1

| EC50 (Plasmodium falciparum) [µM] | SMILES | EC50 (FM3A) [µM] | ED50 (Mus musculus [1]) [mg/kg] | ED90 (Mus musculus [1]) [mg/kg] | ILS at 1 mg/kg (Mus musculus [2]) [%] | Selectivity index [3] | ILS at 3 mg/kg (Mus musculus [4]) [%] |
| --- | --- | --- | --- | --- | --- | --- | --- |
|  | COC(=O)[C@@]12OC[C@]34[C@H]([C@@H](O)[C@@H]1O)[C@@]1(C)CC(=O)C(OC(C)=O)=C(C)[C@@H]1C[C@H]3OC(=O)[C@H](OC(C)=O)[C@@H]24 | 16 | 0.46 | 0.98 | 49 | 410 |  |
| 0.053 | COC(=O)O[C@H]1C(=O)O[C@@H]2C[C@H]3C(C)=C(O)C(=O)C[C@]3(C)[C@H]3[C@@H](O)[C@H](O)[C@@]4(C(=O)OC)OC[C@]32[C@@H]14 | 8.7 |  |  |  | 164 |  |
| 0.1 | CCCOC(=O)OC1=C(C)[C@@H]2C[C@H]3OC(=O)[C@H](OC(=O)OCCC)[C@H]4[C@]5(C(=O)OC)OC[C@]34[C@H]([C@@H](O)[C@@H]5O)[C@@]2(C)CC1=O | 6.6 |  |  |  | 66 |  |
| 0.88 | COC(=O)[C@@]12OC[C@]34[C@H]([C@@H](O)[C@@H]1O)[C@@]1(C)CC(=O)C(OC(C)=O)=C(C)[C@@H]1C[C@H]3OC(=O)[C@H](O)[C@@H]24 | > 32 |  |  |  | >36 |  |
| 0.014 | CCCCOC(=O)OC1=C(C)[C@@H]2C[C@H]3OC(=O)[C@H](OC(=O)OCCCC)[C@H]4[C@]5(C(=O)OC)OC[C@]34[C@H]([C@@H](O)[C@@H]5O)[C@@]2(C)CC1=O | 0.7 |  |  |  | 50 |  |
|  | COC(=O)[C@@]12OC[C@]34[C@H]([C@@H](O)[C@@H]1O)[C@@]1(C)CC(=O)C(O)=C(C)[C@@H]1C[C@H]3OC(=O)[C@H](OC(C)=O)[C@@H]24 [BRUCEINE B] | 8 |  |  |  | 333 |  |
|  | COC(=O)[C@@]12OC[C@]34[C@H]([C@@H](O)[C@@H]1O)[C@@]1(C)CC(=O)C(O)=C(C)[C@@H]1C[C@H]3OC(=O)[C@H](O)[C@@H]24 [BRUCEOLIDE] |  | 1.1 |  |  |  |  |
|  | CCN(CC)CCCC(C)Nc1ccnc2cc(Cl)ccc12 (stereo not drawn) [CHLOROQUINE] | 32 | 2 | 3.3 |  | 1780 | 15 |

| SMILES | EC50 (Plasmodium falciparum) [µM] | EC50 (FM3A) [µM] | ED50 (Mus musculus [1]) [mg/kg] | ED90 (Mus musculus [1]) [mg/kg] | ILS at 1 mg/kg (Mus musculus [2]) [%] | Selectivity index [3] | ILS at 3 mg/kg (Mus musculus [4]) [%] |
| --- | --- | --- | --- | --- | --- | --- | --- |
| COC(=O)[C@@]12OC[C@]34[C@H]([C@@H](O)[C@@H]1O)[C@@]1(C)CC(=O)C(OC(=O)OC(C)C)=C(C)[C@@H]1C[C@H]3OC(=O)[C@H](OC(=O)OC(C)C)[C@@H]24 | 0.08 | 11 | 1.4 | > 3 |  | 138 | 86 |
| COC(=O)OC1=C(C)[C@@H]2C[C@H]3OC(=O)[C@H](OC(=O)OC)[C@H]4[C@]5(C(=O)OC)OC[C@]34[C@H]([C@@H](O)[C@@H]5O)[C@@]2(C)CC1=O | 0.09 | > 63 | 1.3 | 3 |  | >700 | 196 |
| CCOC(=O)OC1=C(C)[C@@H]2C[C@H]3OC(=O)[C@H](OC(=O)OCC)[C@H]4[C@]5(C(=O)OC)OC[C@]34[C@H]([C@@H](O)[C@@H]5O)[C@@]2(C)CC1=O | 0.064 | 36 | 0.49 | 1.9 |  | 563 | 182 |
